Assay results published in ChEMBL document CHEMBL3877308, “Design, synthesis and in vitro biological evaluation of oligopeptides targeting E. coli type I signal peptidase (LepB)” (Bioorg Med Chem, 2017).
Converted amounts (≈) assume the structure as drawn.

Key:
[1] = biological target: Signal peptidase I (Escherichia coli K-12) (UniProt P00803); experiment: Inhibition of full length Escherichia coli His6-tagged LepB expressed in Escherichia coli C43(DE3) assessed as residual activity at 5 uM using dabcyl-VEVGGTATAGAFSRPGLE-(EDANS) as substrate preincubated for 10 mins followed by substrate addition measured for 2 hrs by FRET assay relative to control
Sequence of Signal peptidase I (Escherichia coli K-12) (P00803 whole entry): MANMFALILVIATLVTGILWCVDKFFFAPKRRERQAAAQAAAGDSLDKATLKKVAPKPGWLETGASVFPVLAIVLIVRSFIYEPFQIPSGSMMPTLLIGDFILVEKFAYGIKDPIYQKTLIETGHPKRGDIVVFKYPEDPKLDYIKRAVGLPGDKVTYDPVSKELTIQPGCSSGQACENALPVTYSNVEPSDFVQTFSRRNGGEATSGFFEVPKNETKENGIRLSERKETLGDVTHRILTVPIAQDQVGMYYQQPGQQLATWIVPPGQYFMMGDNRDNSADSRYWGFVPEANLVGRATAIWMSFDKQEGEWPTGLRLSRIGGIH
Summary of the method: (§1)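 Enzyme came from the membrane fraction, extracted with 1% reduced Triton X-100 and purified by metal-chelation chromatography in 0.5% detergent. FRET pair was dabcyl acceptor and EDANS donor. EcLepB (final about 50 nM) was pre-incubated with compound 10 min at 22 °C. Reaction was then run with 8 µM substrate, following the linear fluorescence increase at 22 °C for 2 h.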

[2] = biological target: Signal peptidase I (Escherichia coli K-12) (UniProt P00803); experiment: Inhibition of full length Escherichia coli His6-tagged LepB expressed in Escherichia coli C43(DE3) assessed as residual activity at 0.039 uM using dabcyl-VEVGGTATAGAFSRPGLE-(EDANS) as substrate preincubated for 10 mins followed by substrate addition measured for 2 hrs by FRET assay relative to control; summary of the method: as §1
[3] = biological target: Signal peptidase I (Escherichia coli K-12) (UniProt P00803); experiment: Inhibition of full length Escherichia coli His6-tagged LepB expressed in Escherichia coli C43(DE3) at 100 uM using dabcyl-VEVGGTATAGAFSRPGLE-(EDANS) as substrate preincubated for 10 mins followed by substrate addition measured for 2 hrs by FRET assay relative to control; summary of the method: as §1
[4] = biological target: Signal peptidase I (Escherichia coli K-12) (UniProt P00803); experiment: Inhibition of full length Escherichia coli His6-tagged LepB expressed in Escherichia coli C43(DE3) assessed as residual activity at 2.5 uM using dabcyl-VEVGGTATAGAFSRPGLE-(EDANS) as substrate preincubated for 10 mins followed by substrate addition measured for 2 hrs by FRET assay relative to control; summary of the method: as §1
Signal peptidase I = Signal peptidase I (Escherichia coli K-12, UniProt P00803); experiment: Inhibition of full length Escherichia coli His6-tagged LepB expressed in Escherichia coli C43(DE3) using dabcyl-VEVGGTATAGAFSRPGLE-(EDANS) as substrate preincubated for 10 mins followed by substrate addition measured for 2 hrs by FRET assay
Sequence of Signal peptidase I (P00803 whole entry): as above
Summary of the method: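 Enzyme extracted from the membrane fraction with 1% reduced Triton X-100 and purified by metal-chelation chromatography in 0.5% detergent. Enzyme (final ~50 nM) was pre-incubated with compound for 10 min at 22 °C. The linear rise in EDANS donor fluorescence (dabcyl acceptor) was then followed at 22 °C for 2 h. IC50 came from non-linear regression of sigmoidal rate-versus-concentration curves.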

[5] = biological target: Signal peptidase I (Escherichia coli K-12) (UniProt P00803); experiment: Inhibition of full length Escherichia coli His6-tagged LepB expressed in Escherichia coli C43(DE3) assessed as residual activity at 0.078 uM using dabcyl-VEVGGTATAGAFSRPGLE-(EDANS) as substrate preincubated for 10 mins followed by substrate addition measured for 2 hrs by FRET assay relative to control; summary of the method: as §1
[6] = Hemolytic activity against human RBC at 100 uM after 45 mins by spectrophotometric method relative to control; type: ADME, cell-based, Erythrocyte; conditions: red blood cells (RBC), read-out: Activity
Summary of the method: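 Hemolysis was tested using red blood cells from heparinized human blood.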

[7] = Cytotoxicity against human HepG2 cells assessed as reduction in cell viability after 72 hrs by fluorescein diacetate dye based fluorometric microculture assay; type: toxicity
Summary of the method: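 FMCA on HepG2 cells read at 72 h. Survival index (%) is fluorescence in test wells as percent of control cultures, with blank values subtracted. IC50 was obtained by non-linear regression of log concentration-effect curves.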

Klebsiella pneumoniae = experiment: Antibacterial activity against wild type Klebsiella pneumoniae […] after 16 to 20 hrs by broth microdilution assay; type: functional
Summary of the method: (§2)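 MIC by broth microdilution in cation-adjusted Mueller-Hinton II medium, following EUCAST and CLSI guidelines; panel of Gram-negative strains plus S. aureus ATCC 29213.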

Escherichia coli [8] = experiment: Antibacterial activity against wild type Escherichia coli ATCC 25922 after 16 to 20 hrs by broth microdilution assay; type: functional; summary of the method: as §2
[9] = biological target: Signal peptidase I (Escherichia coli K-12) (UniProt P00803); experiment: Inhibition of full length Escherichia coli His6-tagged LepB expressed in Escherichia coli C43(DE3) assessed as residual activity at 0.156 uM using dabcyl-VEVGGTATAGAFSRPGLE-(EDANS) as substrate preincubated for 10 mins followed by substrate addition measured for 2 hrs by FRET assay relative to control; summary of the method: as §1
[10] = biological target: Signal peptidase I (Escherichia coli K-12) (UniProt P00803); experiment: Inhibition of full length Escherichia coli His6-tagged LepB expressed in Escherichia coli C43(DE3) assessed as residual activity at 0.005 uM using dabcyl-VEVGGTATAGAFSRPGLE-(EDANS) as substrate preincubated for 10 mins followed by substrate addition measured for 2 hrs by FRET assay relative to control; summary of the method: as §1
Pseudomonas aeruginosa [11] = experiment: Antibacterial activity against wild type Pseudomonas aeruginosa PAO750 harboring efflux defective mutant after 16 to 20 hrs by broth microdilution assay; type: functional
Summary of the method: (§3)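 Broth microdilution MIC in cation-adjusted Mueller-Hinton II medium, following EUCAST and CLSI guidelines; tested on a panel of Gram-negative strains plus S. aureus ATCC 29213 (wild-type).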

[12] = biological target: Signal peptidase I (Escherichia coli K-12) (UniProt P00803); experiment: Inhibition of full length Escherichia coli His6-tagged LepB expressed in Escherichia coli C43(DE3) assessed as residual activity at 0.002 uM using dabcyl-VEVGGTATAGAFSRPGLE-(EDANS) as substrate preincubated for 10 mins followed by substrate addition measured for 2 hrs by FRET assay relative to control; summary of the method: as §1
Acinetobacter baumannii = experiment: Antibacterial activity against wild type Acinetobacter baumannii ATCC 19606 after 16 to 20 hrs by broth microdilution assay; type: functional; summary of the method: as §2
[13] = biological target: Signal peptidase I (Escherichia coli K-12) (UniProt P00803); experiment: Inhibition of full length Escherichia coli His6-tagged LepB expressed in Escherichia coli C43(DE3) assessed as residual activity at 0.001 uM using dabcyl-VEVGGTATAGAFSRPGLE-(EDANS) as substrate preincubated for 10 mins followed by substrate addition measured for 2 hrs by FRET assay relative to control; summary of the method: as §1
Pseudomonas aeruginosa [14] = experiment: Antibacterial activity against wild type Pseudomonas aeruginosa PAO1 after 16 to 20 hrs by broth microdilution assay; type: functional; summary of the method: as §2
Escherichia coli [15] = experiment: Antibacterial activity against Escherichia coli CH3130 harboring tolC deletion mutant after 16 to 20 hrs by broth microdilution assay; type: functional; summary of the method: as §3
[16] = biological target: Signal peptidase I (Escherichia coli K-12) (UniProt P00803); experiment: Inhibition of full length Escherichia coli His6-tagged LepB expressed in Escherichia coli C43(DE3) assessed as residual activity at 1.25 uM using dabcyl-VEVGGTATAGAFSRPGLE-(EDANS) as substrate preincubated for 10 mins followed by substrate addition measured for 2 hrs by FRET assay relative to control; summary of the method: as §1
[17] = biological target: Signal peptidase I (Escherichia coli K-12) (UniProt P00803); experiment: Inhibition of full length Escherichia coli His6-tagged LepB expressed in Escherichia coli C43(DE3) assessed as residual activity at 0.01 uM using dabcyl-VEVGGTATAGAFSRPGLE-(EDANS) as substrate preincubated for 10 mins followed by substrate addition measured for 2 hrs by FRET assay relative to control; summary of the method: as §1
Escherichia coli [18] = experiment: Antibacterial activity against Escherichia coli D22 harboring lpxC mutant after 16 to 20 hrs by broth microdilution assay; type: functional; summary of the method: as §3
[19] = biological target: Signal peptidase I (Escherichia coli K-12) (UniProt P00803); experiment: Inhibition of full length Escherichia coli His6-tagged LepB expressed in Escherichia coli C43(DE3) assessed as residual activity at 0.313 uM using dabcyl-VEVGGTATAGAFSRPGLE-(EDANS) as substrate preincubated for 10 mins followed by substrate addition measured for 2 hrs by FRET assay relative to control; summary of the method: as §1
Staphylococcus aureus = experiment: Antibacterial activity against wild type Staphylococcus aureus ATCC 29213 after 16 to 20 hrs by broth microdilution assay; type: functional; summary of the method: as §2
[20] = biological target: Signal peptidase I (Escherichia coli K-12) (UniProt P00803); experiment: Inhibition of full length Escherichia coli His6-tagged LepB expressed in Escherichia coli C43(DE3) assessed as residual activity at 0.02 uM using dabcyl-VEVGGTATAGAFSRPGLE-(EDANS) as substrate preincubated for 10 mins followed by substrate addition measured for 2 hrs by FRET assay relative to control; summary of the method: as §1
[21] = biological target: Signal peptidase I (Escherichia coli K-12) (UniProt P00803); experiment: Inhibition of full length Escherichia coli His6-tagged LepB expressed in Escherichia coli C43(DE3) assessed as residual activity at 0.625 uM using dabcyl-VEVGGTATAGAFSRPGLE-(EDANS) as substrate preincubated for 10 mins followed by substrate addition measured for 2 hrs by FRET assay relative to control; summary of the method: as §1
[22] = biological target: Signal peptidase I (Escherichia coli K-12) (UniProt P00803); experiment: Inhibition of full length Escherichia coli His6-tagged LepB expressed in Escherichia coli C43(DE3) assessed as residual activity at 0.0005 uM using dabcyl-VEVGGTATAGAFSRPGLE-(EDANS) as substrate preincubated for 10 mins followed by substrate addition measured for 2 hrs by FRET assay relative to control; summary of the method: as §1
[23] = biological target: Signal peptidase I (Escherichia coli K-12) (UniProt P00803); experiment: Inhibition of full length Escherichia coli His6-tagged LepB expressed in Escherichia coli C43(DE3) assessed as residual activity at 10 uM using dabcyl-VEVGGTATAGAFSRPGLE-(EDANS) as substrate preincubated for 10 mins followed by substrate addition measured for 2 hrs by FRET assay relative to control; summary of the method: as §1

Compound	Activity [1] [%]	inhibition [3] [%]	Activity [4] [%]	IC50 (Signal peptidase I) [nM]	hemolysis at 0.75 h, 100 µM [6] [%]	IC50 at 72 h [7] [nM]	MIC (Klebsiella pneumoniae) [µg/mL]	MIC (Escherichia coli [8]) [µg/mL]	Activity [9] [%]	MIC (Pseudomonas aeruginosa [11]) [µg/mL]	Activity [12] [%]	MIC (Acinetobacter baumannii) [µg/mL]	Activity [13] [%]	MIC (Pseudomonas aeruginosa [14]) [µg/mL]	MIC (Escherichia coli [15]) [µg/mL]	Activity [16] [%]	Activity [17] [%]	MIC (Escherichia coli [18]) [µg/mL]	MIC (Staphylococcus aureus) [µg/mL]	Activity [20] [%]	further results
CCCCCCc1ccc(-c2ccc(C(=O)N3CCC[C@H]3C(=O)N[C@H](C(=O)N[C@@H](C)C(=O)N[C@@H](CC(N)=O)C(=O)N[C@@H](C)B3O[C@@H]4C[C@@H]5C[C@@H](C5(C)C)[C@]4(C)O3)[C@H](C)O)cc2)cc1	11.2	> 50	7.64	12	1.1	4700	> 64	> 64	16.9	> 64	92.8	> 64	94.4	> 64	64 (≈ 73.5 µM)	11.4	57	16 (≈ 18.4 µM)	4 (≈ 4.59 µM)	51.2	Activity [2]: 16.8%; Activity [5]: 11.5%; Activity [10]: 82.2%; Activity [19]: 17.4%; Activity [21]: 16%; Activity [22]: 100%
CCCCCCc1ccc(-c2ccc(C(=O)N3CC(CN)C[C@H]3C(=O)N[C@H](C(=O)N[C@@H](C)C(=O)N[C@@H](CC(N)=O)C(=O)N[C@@H](C)B(O)O)[C@H](C)O)cc2)cc1 (stereo partly specified)	28.2	> 50	24.8	6	2.5	15600	8 (≈ 10.4 µM)	16 (≈ 20.9 µM)	27.4	4 (≈ 5.22 µM)	85.8	8 (≈ 10.4 µM)	86.8	64 (≈ 83.6 µM)	2 (≈ 2.61 µM)	28.4	51.8	0.5 (≈ 0.653 µM)	0.25 (≈ 0.326 µM)	36.2	Activity [2]: 27.7%; Activity [5]: 25.7%; Activity [23]: 24.6%; Activity [10]: 60.1%; Activity [19]: 25.3%; Activity [21]: 25.1%; Activity [22]: 88.8%
CCCCCCc1ccc(-c2ccc(C(=O)N3CC(CN)C[C@H]3C(=O)N[C@H](C(=O)N[C@@H](C)C(=O)N[C@@H](CC(N)=O)C(=O)N[C@@H](C)B3O[C@@H]4C[C@@H]5C[C@@H](C5(C)C)[C@]4(C)O3)[C@H](C)O)cc2)cc1 (stereo partly specified)	4.04	> 50	0.353	18	5.7	18600	16 (≈ 17.8 µM)	32 (≈ 35.6 µM)	6.31	8 (≈ 8.89 µM)	88.8	32 (≈ 35.6 µM)	89.7	64 (≈ 71.1 µM)	4 (≈ 4.44 µM)	0.881	81.6	1 (≈ 1.11 µM)	0.5 (≈ 0.556 µM)	37.6	Activity [23]: 3.93%; Activity [21]: 5.53%; Activity [22]: 99.3%
